Key:
Nucleic Acid [1] = experiment: DNA binding property and activity expressed as K; format: nucleic-acid assay
Procedure, shortened: (§1)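 Absorbance read at the unbound-drug λmax after 5-min equilibration, against a buffer blank. K and n were obtained by nonlinear regression of absorbance against cumulative DNA volume, using a one- or two-site model.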

Nucleic Acid [2] = experiment: DNA binding property and activity expressed as Kn; format: nucleic-acid assay; procedure, shortened: as §1
Mus musculus [3] = experiment: In vivo antitumor activity against P-388 leukemia in mice at the dose of 50 mg/kg.; format: functional
Procedure, shortened: (§2)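 P-388 leukemia in mice; compounds given as hydrochloride salts. Screening was done by the NCI Drug Research and Development Program. Result expressed as T/C (%).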

Mus musculus [4] = experiment: In vivo antitumor activity against P-388 leukemia in mice at the dose of 200 mg/kg.; format: functional; procedure, shortened: as §2
Mus musculus [5] = experiment: In vivo antitumor activity against P-388 leukemia in mice at the dose of 100 mg/kg.; format: functional; procedure, shortened: as §2
Mus musculus [6] = experiment: In vivo antitumor activity against P-388 leukemia in mice at the dose of 40 mg/kg.; format: functional; procedure, shortened: as §2
Mus musculus [7] = experiment: In vivo antitumor activity against P-388 leukemia in mice at the dose of 5 mg/kg.; format: functional; procedure, shortened: as §2

| Compound | K (Nucleic Acid [1]) | Kn (Nucleic Acid [2]) | T/C (Mus musculus [3]) | T/C (Mus musculus [4]) | T/C (Mus musculus [5]) | T/C (Mus musculus [6]) | T/C (Mus musculus [7]) |
| --- | --- | --- | --- | --- | --- | --- | --- |
| CN(C)CCCNC(=O)Cc1cc(O)c2c(c1O)C(=O)c1ccccc1C2=O.Cl | 259000 M⁻¹ | 65000 M⁻¹ | 106% |  |  |  |  |
| CCN(CC)CCNC(=O)c1ccc2c(c1)C(=O)c1ccccc1C2=O.Cl |  |  |  | 119% |  |  |  |
| CN(C)CCNC(=O)Cc1cc(O)c2c(c1O)C(=O)c1ccccc1C2=O.Cl | 289000 M⁻¹ | 75000 M⁻¹ |  |  | 118% |  |  |
| CN(C)CCCNC(=O)c1ccc2c(c1O)C(=O)c1ccccc1C2=O.Cl | 78000 M⁻¹ | 9400 M⁻¹ | 118% |  |  |  |  |
| CCN(CC)CCNC(=O)Cc1cc(O)c2c(c1O)C(=O)c1ccccc1C2=O.Cl | 529000 M⁻¹ | 100000 M⁻¹ |  |  | 106% |  |  |
| CCN(CC)CCCC(C)NC(=O)c1ccc2c(c1)C(=O)c1ccccc1C2=O.Cl (stereo not given) |  |  |  | 127% |  |  |  |
| CCN(CC)CCCC(C)NC(=O)Cc1cc(O)c2c(c1O)C(=O)c1ccccc1C2=O.Cl (stereo not given) | 308000 M⁻¹ | 49000 M⁻¹ |  |  |  | 125% |  |
| CCN(CC)CCNC(=O)c1ccc2c(c1O)C(=O)c1ccccc1C2=O | 46000 M⁻¹ | 9100 M⁻¹ |  |  |  |  |  |

Continued, in another order:

| K (Nucleic Acid [1]) | Kn (Nucleic Acid [2]) | Compound | T/C (Mus musculus [3]) | T/C (Mus musculus [4]) | T/C (Mus musculus [5]) | T/C (Mus musculus [6]) | T/C (Mus musculus [7]) |
| --- | --- | --- | --- | --- | --- | --- | --- |
| 127000 M⁻¹ | 29000 M⁻¹ | CCN(CC)CCCNC(=O)Cc1cc(O)c2c(c1O)C(=O)c1ccccc1C2=O.Cl | 108% |  |  |  |  |
| 92000 M⁻¹ | 12900 M⁻¹ | CCN(CC)CCCNC(=O)c1ccc2c(c1O)C(=O)c1ccccc1C2=O |  |  |  |  |  |
| 59000 M⁻¹ | 11000 M⁻¹ | CN(C)CCCNC(=O)c1ccc2c(c1)C(=O)c1ccccc1C2=O.Cl |  | 115% |  |  |  |
| 78000 M⁻¹ | 10100 M⁻¹ | CCN(CC)CCCC(C)NC(=O)c1ccc2c(c1O)C(=O)c1ccccc1C2=O.Cl (stereo not given) |  |  |  |  | 106% |

From ChEMBL document CHEMBL1122035, “Preparation and evaluation of 2-substituted anthraquinones based on the anthracyclines” (1982)
